Assays:
Assay type in all cases: functional
[1] = test system: Mycobacterium tuberculosis; assay: Antimycobacterial activity against drug-resistant Mycobacterium tuberculosis H37Rv ATCC 2517-infected hollow fiber system based in vitro pharmacokinetic-pharmacodynamic tuberculosis model assessed as rate constant for maximal bacterial growth
[2] = test system: Mycobacterium tuberculosis; assay: Antimycobacterial activity against drug-resistant Mycobacterium tuberculosis H37Rv ATCC 2517-infected hollow fiber system based in vitro pharmacokinetic-pharmacodynamic tuberculosis model assessed as concentration needed to achieve 50% effect on maximal growth rate
[3] = test system: Mycobacterium tuberculosis; assay: Antimycobacterial activity against drug-resistant Mycobacterium tuberculosis H37Rv ATCC 2517-infected hollow fiber system based in vitro pharmacokinetic-pharmacodynamic tuberculosis model assessed as sigmoidicity constant for drug effect on microbial growth
[4] = test system: Mycobacterium tuberculosis; assay: Antimycobacterial activity against drug-resistant Mycobacterium tuberculosis H37Rv ATCC 2517-infected hollow fiber system based in vitro pharmacokinetic-pharmacodynamic tuberculosis model assessed as rate constant for maximal bacterial kill
[5] = test system: Mycobacterium tuberculosis; assay: Antimycobacterial activity against drug-resistant Mycobacterium tuberculosis H37Rv ATCC 2517-infected hollow fiber system based in vitro pharmacokinetic-pharmacodynamic tuberculosis model assessed as concentration needed to achieve 50% maximal killing rate
How it was run: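 Hollow-fibre system at 37°C under 5% CO2, preconditioned with drug for 3 days. Log-phase bacilli (10 ml of 10^6 CFU/ml) went into the peripheral compartment. […] Drug levels were checked centrally. Peripheral samples were taken daily for 7 days, washed twice in saline and plated on 7H10 agar for CFU.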

[6] = test system: Mycobacterium tuberculosis; assay: Antimycobacterial activity against drug-resistant Mycobacterium tuberculosis H37Rv ATCC 2517-infected hollow fiber system based in vitro pharmacokinetic-pharmacodynamic tuberculosis model assessed as sigmoidicity constant for microbial killing

Q: Which Kgmax [1] does the source give for `CO[C@H]1/C=C/O[C@@]2(C)Oc3c(C)c(O)c4c(O)c(c(/C=N/N5CCN(C)CC5)c(O)c4c3C2=O)NC(=O)/C(C)=C\C=C\[C@H](C)[C@H](O)[C@@H](C)[C@@H](O)[C@@H](C)[C@H](OC(C)=O)[C@@H]1C` [RIFAMPIN] here?
A: 6.195 ×10⁻³ log10CFU/ml/hr

Q: What about the C50g [2] of the same compound?
A: 2.019 mg/L

Q: What about the Hg [3] of the same compound?
A: 4.542

Q: And the Kkmax [4]?
A: 29.379 ×10⁻³ log10CFU/ml/hr

Q: And the C50k [5]?
A: 22.405 mg/L

Q: And the Hk [6]?
A: 45.326

— ChEMBL document CHEMBL1137651 (Antimicrob Agents Chemother, 2007)
